These results are taken from ChEMBL document CHEMBL4834399, “Pharmacokinetics of Eleven Kratom Alkaloids Following an Oral Dose of Either Traditional or Commercial Kratom Products in Rats” (J Nat Prod, 2021).

Where only a bound is given, the exact number is not on record here.

The term Cmax denotes the peak of the concentration-time curve. What is called Tmax is the time at which the peak concentration occurs. For orientation: AUC(0-t) means exposure summed from dosing to a finite time, without extrapolation to infinity. High values mean more exposure, low ones less exposure.

A short description of data set [1]: Cmax in Sprague-Dawley rat plasma at […], po administered as OPMS liquid formulation measured for 24 hrs by UPLC-MS/MS analysis. In kind it is ADME, organism-based. Also noted: route oral, time 24 hrs, dose 0.18 mg/kg.
A short description of data set [2]: Tmax in Sprague-Dawley rat plasma at […], po administered as OPMS liquid formulation measured for 24 hrs by UPLC-MS/MS analysis. In kind it is ADME, organism-based. Conditions: dose 0.18 mg/kg.
Data set [3] in a line: Dose normalized AUC(0 to 24 hrs) in Sprague-Dawley rat plasma at 0.13 mg/kg, po administered as LKT formulation measured for 24 hrs by UPLC-MS/MS analysis. In kind it is ADME, organism-based. Particulars: in vivo.
Data set [4] is described as follows: Dose normalized Cmax in Sprague-Dawley rat plasma at 0.13 mg/kg, po administered as LKT formulation measured for 24 hrs by UPLC-MS/MS analysis. In kind it is ADME, organism-based. Conditions: in vivo. The procedure, abridged:
(§1)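 Jugular-cannulated male SD rats (225 ± 25 g, n = 4) were fasted 12–16 h and given one oral gavage of LKT (366 mg/kg) or OPMS liquid (0.8 mL/kg) in water at 4 mL/kg, with dosing normalized to MTG human equivalent dose. Plasma was sampled from predose to 24 h and measured by UPLC–MS/MS (LLOQ 1 ng/mL). Cmax and Tmax were read from the observed data; Cmax/dose was also reported. Mean ± SEM.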

Data set [5] in a line: AUC(0 to 24 hrs) in Sprague-Dawley rat plasma at 0.13 mg/kg, po administered as LKT formulation measured for 24 hrs by UPLC-MS/MS analysis. In kind it is ADME, organism-based. Also noted: route oral, time 24 hrs, dose 0.13 mg/kg.
The nature of data set [6]: Tmax in Sprague-Dawley rat plasma at 0.13 mg/kg, po administered as LKT formulation measured for 24 hrs by UPLC-MS/MS analysis. In kind it is ADME, organism-based. The procedure, abridged:
as §1

Data set [7] can be described thus: AUC(0 to 24 hrs) in Sprague-Dawley rat plasma at […], po administered as OPMS liquid formulation measured for 24 hrs by UPLC-MS/MS analysis. Also noted: route oral, dose 0.18 mg/kg, time 24 hrs. In kind it is ADME, organism-based.
Data set [8] is described as follows: Dose normalized Cmax in Sprague-Dawley rat plasma at […], po administered as OPMS liquid formulation measured for 24 hrs by UPLC-MS/MS analysis. Conditions: in vivo, dose 0.18 mg/kg. In kind it is ADME, organism-based.
Data set [9] in a line: Dose normalized AUC(0 to 24 hrs) in Sprague-Dawley rat plasma at […], po administered as OPMS liquid formulation measured for 24 hrs by UPLC-MS/MS analysis. In kind it is ADME, organism-based. Conditions: in vivo, dose 0.18 mg/kg.
Data set [10] is described as follows: Dose normalized Cmax in po dosed rat plasma. In kind it is ADME, organism-based. Particulars: in vivo.
Data set [11] can be described thus: Dose normalized AUC(0-24 hrs) in po dosed rat plasma. In kind it is ADME, organism-based. Conditions: in vivo.
The nature of data set [12]: Stability of the compound in rat plasma assessed as drug recovery. In kind it is ADME, cell-free.
Data set [13] is described as follows: Stability of the compound in water-methanol mixture (1:1) assessed as drug recovery. Conditions: buffer. In kind it is physicochemical.

As for `CC[C@@H]1CN2CCc3c([nH]c4ccccc34)[C@@H]2C[C@@H]1/C(=C\OC)C(=O)OC` [CORYNANRHEIDINE], the peak level in data set [1] (Cmax at 24 h) was 3.1 ng/mL. Further, in data set [2], the Tmax at 24 h worked out at 3.1 h. In addition, the figures for the AUC/dose in [3], in data set [9] and in data set [11] were 63.1 kg·ng·h/mL/mg, 152.2 kg·ng·h/mL/mg and 138.8 kg·ng·h/mL/mg, respectively. The results for the Cmax/dose in data set [4], in [8] and in [10] were 14 kg·ng/mL/mg, 15.6 kg·ng/mL/mg and 10.7 ng/mL, respectively. Moreover, the AUC(0-t) at 24 h in data set [5] was 8.2 ng·h/mL; in data set [7] it was 30.4 ng·h/mL. Also, the Tmax in data set [6] came to 1 h. Further, the Drug recovery in data set [12] was more than 90%; in data set [13] it was more than 80%.
